Values after ≈ are worked out from the molar mass of the structure shown. Active and inactive are the calls of the source. The calls are words filed in the database; no cut-off is given here.
Tests used:
Leishmania major = assay: Antileishmanial activity against Leishmania major kwh 23 after 72 hrs using neobar counting by microscopy; assay type: functional, organism-based; details: kwh 23, 72 h
Procedure, shortened: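 Leishmania major promastigotes grown 7 days at 24 °C in medium 199 with 10% FBS. Samples as 10,000 ppm DMSO stocks, added to reach 200 ppm in the first row and serially diluted in 96-well plates, DMSO kept <5%. DMSO negative and amphotericin B positive controls. Incubated 72 h at 24 °C. Mortality counted in a counting chamber by light microscopy. Run 3 times. IC50 is the concentration giving 50% parasite reduction.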

Salmonella typhimurium [1] = assay: Antibacterial activity against Salmonella typhimurium ATCC 14028 after 18 hrs by microdilution method; assay type: functional; details: Salmonella enterica subsp. enterica serovar Typhimurium
Procedure, shortened: (§1)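 Broth microdilution. Twofold dilutions in culture broth at […]. Each well inoculated with bacterial suspension (10^8 CFU/mL, about 10^5 CFU/well). Sterility control and growth control (broth plus DMSO) included. Incubated at 36 °C for 18 h, in triplicate. MIC taken as the lowest concentration inhibiting growth, given in micrograms per mL.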

[2] = tested on: Agrobacterium tumefaciens; assay: Antitumor activity against Agrobacterium tumefaciens -induced tumor at 1000 ug/ml after 21 days by potato disc bioassay technique; assay type: functional
Procedure, shortened: (§2)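 Potato disc assay with 48 h culture of A. tumefaciens At-10. Inoculum contained compound at […]. Red-skinned potatoes sterilized in 0.1% HgCl2; 8 mm × 4 mm discs placed ten per 1.5% agar plate, […] each. Incubated at 28 °C in the dark for 21 days, in triplicate. Discs stained with Lugol's and tumors counted. Percent inhibition calculated against the negative control.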

Staphylococcus aureus [3] = assay: Antibacterial activity against Staphylococcus aureus ATCC 6538 at 40 mg/mL after 24 hrs by disc diffusion method; assay type: functional
Procedure, shortened: (§3)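 Disc diffusion. Strains grown in nutrient broth at 37 °C for 24 h. 1% culture (about 10^6 CFU/mL) mixed into nutrient agar at 45 °C and poured. 4 mm paper discs received compound at 40 mg/mL stock in DMSO; final concentrations tested were […]. DMSO served as negative control, roxithromycin and cefixime as positive controls. Triplicate plates incubated at 37 °C for 24 h. Complete-inhibition zone diameter (mm) recorded as the mean of 3.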

Aspergillus fumigatus [4] = assay: Antifungal activity against Aspergillus fumigatus FCBP 66 at 40 mg/mL after 7 days by disc diffusion method; assay type: functional
Procedure, shortened: (§4)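 Disc diffusion on SDA. Fungi cultured at 28 °C for 24 h. 4 mm discs received compound at 40 mg/mL stock in DMSO. DMSO served as negative control, terbinafine as positive control. Plates incubated at 28 °C for 7 days. Growth diameter (mm) measured and inhibition calculated against the negative control. MIC taken as the lowest concentration with no growth.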

Aspergillus flavus [5] = assay: Antifungal activity against Aspergillus flavus FCBP 0064 after 7 days by disc diffusion method; assay type: functional, organism-based; procedure, shortened: as §4
Escherichia coli [6] = assay: Antibacterial activity against Escherichia coli ATCC 15224 after 18 hrs by microdilution method; assay type: functional; procedure, shortened: as §1
Mucor [7] = assay: Antifungal activity against Mucor FCBP 0400 at 40 mg/mL after 7 days by disc diffusion method; assay type: functional; procedure, shortened: as §4
[8] = tested on: Agrobacterium tumefaciens; assay: Antitumor activity against Agrobacterium tumefaciens -induced tumor at 100 ug/ml after 21 days by potato disc bioassay technique; assay type: functional; procedure, shortened: as §2
Escherichia coli [9] = assay: Induction of Escherichia coli pBR322 DNA damage assessed as open circular form at 1 ug/ml after 60 mins by gel electrophoresis
[10] = tested on: Agrobacterium tumefaciens; assay: Antitumor activity against Agrobacterium tumefaciens -induced tumor at 10 ug/ml after 21 days by potato disc bioassay technique; assay type: functional; procedure, shortened: as §2
[11] = tested on: Bordetella bronchiseptica; assay: Antibacterial activity against Bordetella bronchiseptica ATCC 4617 after 18 hrs by microdilution method; assay type: functional; procedure, shortened: as §1
Escherichia coli [12] = assay: Antibacterial activity against Escherichia coli ATCC 15224 at 40 mg/mL after 24 hrs by disc diffusion method; assay type: functional; procedure, shortened: as §3
Salmonella typhimurium [13] = assay: Antibacterial activity against Salmonella typhimurium ATCC 14028 at 40 mg/mL after 24 hrs by disc diffusion method; assay type: functional; details: Salmonella enterica subsp. enterica serovar Typhimurium; procedure, shortened: as §3
Klebsiella aerogenes [14] = assay: Antibacterial activity against Enterobacter aerogenes ATCC 13048 after 18 hrs by microdilution method; assay type: functional, organism-based; procedure, shortened: as §1
Aspergillus flavus [15] = assay: Antifungal activity against Aspergillus flavus FCBP 0064 at 40 mg/mL after 7 days by disc diffusion method; assay type: functional; procedure, shortened: as §4
Aspergillus niger [16] = assay: Antifungal activity against Aspergillus niger FCBP 0198 at 40 mg/mL after 7 days by disc diffusion method; assay type: functional; procedure, shortened: as §4
[17] = tested on: Bordetella bronchiseptica; assay: Antibacterial activity against Bordetella bronchiseptica ATCC 4617 at 40 mg/mL after 24 hrs by disc diffusion method; assay type: functional; procedure, shortened: as §3
Escherichia coli [18] = assay: Induction of Escherichia coli pBR322 DNA damage assessed as open circular form at 100 ug/ml after 60 mins by gel electrophoresis
Aspergillus niger [19] = assay: Antifungal activity against Aspergillus niger FCBP 0198 after 7 days by disc diffusion method; assay type: functional, organism-based; procedure, shortened: as §4
Aspergillus fumigatus [20] = assay: Antifungal activity against Aspergillus fumigatus FCBP 66 after 7 days by disc diffusion method; assay type: functional, organism-based; procedure, shortened: as §4
Escherichia coli [21] = assay: Induction of Escherichia coli pBR322 DNA damage assessed as open circular form at 10 ug/ml after 60 mins by gel electrophoresis
Bacillus spizizenii [22] = assay: Antibacterial activity against Bacillus subtilis ATCC 6633 after 18 hrs by microdilution method; assay type: functional; procedure, shortened: as §1
Bacillus spizizenii [23] = assay: Antibacterial activity against Bacillus subtilis ATCC 6633 at 40 mg/mL after 24 hrs by disc diffusion method; assay type: functional; procedure, shortened: as §3
Artemia salina = assay: Cytotoxicity in brine shrimp assessed as mortality after 24 hrs; assay type: functional
Mucor [24] = assay: Antifungal activity against Mucor FCBP 0400 at 40 mg/mL by disc diffusion method; assay type: functional, organism-based; procedure, shortened: as §4
Escherichia coli [25] = assay: Induction of Escherichia coli pBR322 DNA damage assessed as open circular form at 1000 ug/ml after 60 mins by gel electrophoresis
Staphylococcus aureus [26] = assay: Antibacterial activity against Staphylococcus aureus ATCC 6538 after 18 hrs by microdilution method; assay type: functional; procedure, shortened: as §1
Klebsiella aerogenes [27] = assay: Antibacterial activity against Enterobacter aerogenes ATCC 13048 at 40 mg/mL after 24 hrs by disc diffusion method; assay type: functional; procedure, shortened: as §3

| Molecule | MIC (Salmonella typhimurium [1]) | Activity [2] | inhibition zone (IZ) (Staphylococcus aureus [3]) | inhibition zone (IZ) (Aspergillus fumigatus [4]) | MIC (Aspergillus flavus [5]) | MIC (Escherichia coli [6]) | inhibition zone (IZ) (Mucor [7]) | Activity [8] | Activity (Escherichia coli [9]) | Activity [10] | MIC [11] | inhibition zone (IZ) (Escherichia coli [12]) | inhibition zone (IZ) (Salmonella typhimurium [13]) | MIC (Klebsiella aerogenes [14]) | inhibition zone (IZ) (Aspergillus flavus [15]) | inhibition zone (IZ) (Aspergillus niger [16]) | inhibition zone (IZ) [17] | Activity (Escherichia coli [18]) | MIC (Aspergillus niger [19]) | MIC (Aspergillus fumigatus [20]) | further results |
| --- | --- | --- | --- | --- | --- | --- | --- | --- | --- | --- | --- | --- | --- | --- | --- | --- | --- | --- | --- | --- | --- |
| C[C@@H]1[C@H](O)[C@@H](C)/C=C/C=C/C=C/C=C/C=C/C=C/C=C/[C@H](O[C@@H]2O[C@H](C)[C@@H](O)[C@H](N)[C@@H]2O)C[C@@H]2O[C@](O)(C[C@@H](O)C[C@@H](O)[C@H](O)CC[C@@H](O)C[C@@H](O)CC(=O)O[C@H]1C)C[C@H](O)[C@H]2C(=O)O [AMPHOTERICIN B] | – | – | – | – | – | – | – | – | – | – | – | – | – | – | – | – | – | – | – | – | IC50 (Leishmania major): 0.56 µg/mL (≈ 0.606 µM) |
| Di-tert-butylstannanediyl bis[4-(2-methoxyphenylamino)-4-oxobutanoate] | 6.25 µg/mL | 92.4% | 17 mm | 18 mm | 100 µg/mL | 12.5 µg/mL | 14 mm | 71.5% | Active | 53.4% | 12.5 µg/mL | 24 mm | 26 mm | 6.25 µg/mL | 20 mm | 24 mm | 30 mm | Active | 100 µg/mL | 100 µg/mL | Activity (Escherichia coli [21]): Active; MIC (Bacillus spizizenii [22]): 12.5 µg/mL; inhibition zone (IZ) (Bacillus spizizenii [23]): 40 mm; LD50 (Artemia salina): 3.11 µg/mL; MIC (Mucor [24]): 100 µg/mL; Activity (Escherichia coli [25]): Active; MIC (Staphylococcus aureus [26]): 12.5 µg/mL; inhibition zone (IZ) (Klebsiella aerogenes [27]): 40 mm |
| N-[(2-methoxyphenyl)]-4-oxo-4-[(tribenzylstannyl)oxy]butanamide | 200 µg/mL | 76.1% | 17 mm | 15 mm | 200 µg/mL | 50 µg/mL | 12 mm | 62% | Active | 20.3% | 100 µg/mL | 16 mm | 15 mm | 150 µg/mL | 12 mm | 15 mm | 13 mm | Active | 150 µg/mL | 150 µg/mL | Activity (Escherichia coli [21]): Active; MIC (Bacillus spizizenii [22]): 200 µg/mL; inhibition zone (IZ) (Bacillus spizizenii [23]): 13 mm; LD50 (Artemia salina): 0.793 µg/mL; MIC (Mucor [24]): 200 µg/mL; Activity (Escherichia coli [25]): Active; MIC (Staphylococcus aureus [26]): 100 µg/mL; inhibition zone (IZ) (Klebsiella aerogenes [27]): 13 mm |

From ChEMBL document CHEMBL3352265, “Potentially bioactive organotin(IV) compounds: synthesis, characterization, in vitro bioactivities and interaction with SS-DNA” (Eur J Med Chem, 2014)
